Experimental data as given in ChEMBL document CHEMBL1142981, “Identification and synthesis of a novel selective partial PPARdelta agonist with full efficacy on lipid metabolism in vitro and in vivo” (J Med Chem, 2007).

Key:
[1] = Oral bioavailability in Sprague-Dawley rat at 0.45 mg/kg; type: ADME, organism-based; conditions: in vivo
Method in brief: (§1)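 Male SD rats, single oral dose in 5% ethanol/10% HPCD/phosphate buffer pH 7.5-8.0, n = 8. One animal was killed at each of 5, 15, 30, 60, 90, 120, 240 and 360 min. EDTA plasma was analysed by turbulent-flow LC-MS/MS. Cmax, half-life and oral bioavailability were taken from the plasma curves, with bioavailability using a parallel i.v. arm.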

[2] = biological target: T1, Peroxisome proliferator-activated receptor alpha (Homo sapiens) (UniProt Q07869); experiment: Activity at human liver PPAR alpha expressed in HEK293 cells by GAL4 transactivation assay relative to NNC61-4655; type: cell-based
T1 sequence (whole entry): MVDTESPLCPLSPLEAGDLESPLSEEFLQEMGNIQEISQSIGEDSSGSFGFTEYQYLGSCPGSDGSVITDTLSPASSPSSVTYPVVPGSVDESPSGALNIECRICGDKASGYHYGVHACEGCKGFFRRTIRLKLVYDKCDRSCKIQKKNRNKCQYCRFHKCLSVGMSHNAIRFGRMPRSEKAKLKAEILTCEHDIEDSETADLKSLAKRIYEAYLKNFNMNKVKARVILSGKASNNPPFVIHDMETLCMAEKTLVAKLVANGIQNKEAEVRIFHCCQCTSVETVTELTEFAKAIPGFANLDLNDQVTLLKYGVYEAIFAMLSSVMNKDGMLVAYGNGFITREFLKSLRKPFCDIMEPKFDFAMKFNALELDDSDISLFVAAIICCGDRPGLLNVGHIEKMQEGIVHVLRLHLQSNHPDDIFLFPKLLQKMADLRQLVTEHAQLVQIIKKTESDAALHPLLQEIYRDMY

L6 [3] = experiment: Effect on increase in fatty acid oxidation in rat L6 cells relative to GW-501516; type: functional; parameters: concentration or dose not given beside the values
Method in brief: (§2)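 Rat L6 myoblasts differentiated 5 days in 2% serum, then treated 42 h with compound (refreshed at 24 h), followed by 6 h with 0.4 mM palmitate containing [9,10-3H]-palmitic acid on 2% fatty-acid-free BSA. Stopped with 10% TCA; released 3H-H2O collected by overnight equilibration at 50 °C and counted.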

[4] = Half life in Sprague-Dawley rat at 0.45 mg/kg, po; type: ADME, organism-based; parameters: dose 0.45 mg/kg, route oral; conditions: in vivo; method in brief: as §1
L6 [5] = experiment: Effect on fatty acid oxidation in rat L6 cells; type: functional, cell-based; method in brief: as §2
[6] = biological target: T2, Peroxisome proliferator-activated receptor delta (Homo sapiens, UniProt Q03181)
T2 sequence (Q03181 whole entry): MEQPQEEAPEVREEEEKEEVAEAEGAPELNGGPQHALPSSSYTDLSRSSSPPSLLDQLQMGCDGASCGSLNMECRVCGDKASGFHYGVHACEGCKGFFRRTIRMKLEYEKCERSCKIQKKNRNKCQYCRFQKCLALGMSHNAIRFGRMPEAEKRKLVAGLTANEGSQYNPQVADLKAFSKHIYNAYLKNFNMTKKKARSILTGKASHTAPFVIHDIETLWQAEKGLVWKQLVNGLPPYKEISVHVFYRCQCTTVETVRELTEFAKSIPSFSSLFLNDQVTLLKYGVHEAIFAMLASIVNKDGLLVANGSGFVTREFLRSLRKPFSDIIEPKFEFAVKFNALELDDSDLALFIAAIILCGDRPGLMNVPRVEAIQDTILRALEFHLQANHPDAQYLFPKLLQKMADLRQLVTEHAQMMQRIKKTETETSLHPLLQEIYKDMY

[7] = Plasma Cmax in Sprague-Dawley rat at 0.45 mg/kg, po; type: ADME, organism-based; parameters: dose 0.45 mg/kg, route oral; method in brief: as §1
[8] = Clearance in Sprague-Dawley rat at 0.20 mg/kg, iv; type: ADME, organism-based; parameters: dose 0.2 mg/kg, route intravenous; conditions: in vivo, 0.2 mg/kg
Method in brief: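 Male SD rats dosed once i.v. or p.o. (n = 8 per route), vehicle 5% ethanol, 10% HPCD, phosphate buffer pH 7.5-8.0. One animal sacrificed at each of 5, 15, 30, 60, 90, 120, 240 and 360 min; EDTA plasma analysed by high turbulence LC-MS/MS. Each data point represents one animal.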

[9] = Volume of distribution in Sprague-Dawley rat at 0.20 mg/kg, iv; type: ADME, organism-based; parameters: dose 0.2 mg/kg, route intravenous; conditions: in vivo, 0.2 mg/kg, read-out: Vss
Method in brief: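 Male SD rats received a single p.o. or i.v. dose (n = 8 per route) in 5% ethanol, 10% HPCD and phosphate buffer, pH 7.5-8.0. At 5, 15, 30, 60, 90, 120, 240 and 360 min one rat was sacrificed per time point. EDTA plasma was assayed by high turbulence LC-MS/MS. Cmax and bioavailability were taken from oral dosing; volume of distribution is at steady state.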

[10] = biological target: T3, Peroxisome proliferator-activated receptor gamma (Homo sapiens, UniProt P37231); type: cell-based, HEK293
T3 sequence (P37231 whole entry): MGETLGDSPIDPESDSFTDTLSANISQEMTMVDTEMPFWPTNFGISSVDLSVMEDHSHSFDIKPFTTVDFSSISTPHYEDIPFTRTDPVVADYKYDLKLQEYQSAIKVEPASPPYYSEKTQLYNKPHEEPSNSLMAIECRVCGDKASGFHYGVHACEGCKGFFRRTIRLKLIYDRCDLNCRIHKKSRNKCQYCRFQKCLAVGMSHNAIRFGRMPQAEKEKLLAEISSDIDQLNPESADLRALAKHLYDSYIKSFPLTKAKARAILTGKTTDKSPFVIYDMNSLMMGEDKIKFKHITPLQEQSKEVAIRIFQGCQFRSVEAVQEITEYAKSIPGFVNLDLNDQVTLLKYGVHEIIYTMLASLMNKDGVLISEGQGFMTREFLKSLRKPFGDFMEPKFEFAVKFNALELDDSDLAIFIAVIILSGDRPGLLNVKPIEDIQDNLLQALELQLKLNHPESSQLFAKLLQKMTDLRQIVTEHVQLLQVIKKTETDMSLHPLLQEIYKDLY

[11] = biological target: T4, Peroxisome proliferator-activated receptor alpha (Homo sapiens, UniProt Q07869); experiment: Activity at human liver PPAR alpha expressed in HEK293 cells by PPAR-GAL4 transactivation assay; type: cell-based
T4 sequence (Q07869 whole entry): T1 sequence (whole entry)

Structure (SMILES)	bioavailability [1]	Efficacy [2]	Activity (L6 [3])	half-life [4]	EC50 (L6 [5])	EC50 [6]	Cmax [7]	clearance [8]	Vd [9]	EC50 [10]	EC50 [11]
O=C(O)Cc1ccc(OCC=C(c2ccc(Br)cc2)c2ccc(Br)cc2)c(Cl)c1	130%	< 10%	85%	3.02 h	379 nM	2300 nM	241 ng/mL	7 mL/min/kg	1.4 L/kg		
O=C(O)Cc1cccc(OCC=C(c2ccc(Br)cc2)c2ccc(Br)cc2)c1		> 19%	78%	2.55 h	224 nM	830 nM	419 ng/mL			> 10000 nM	> 10000 nM
CN(CCOc1ccc(CC2SC(=O)NC2=O)cc1)c1ccccn1 (stereo not drawn) [ROSIGLITAZONE]		> 24%	58%		5000 nM						
CC(C)(Oc1ccc(C(=O)c2ccc(Cl)cc2)cc1)C(=O)O [FENOFIBRIC ACID]		> 94%	70%		3000 nM	> 10000 nM					> 10000 nM
O=C(O)CCc1cccc(OCC=C(c2ccc(Br)cc2)c2ccc(Br)cc2)c1		< 10%	59%	15.9 h	615 nM	5900 nM	51 ng/mL	27 mL/min/kg	5.3 L/kg		
